Data published in ChEMBL document CHEMBL2062366, “Synthesis and biological evaluation of purpurealidin E-derived marine sponge metabolites: aplysamine-2, aplyzanzine A, and suberedamines A and B” (2012).
≈ marks a conversion by molar mass, not a printed value. Calls of active or inactive are those of the source. No cut-off for these calls is given here.

tested on: Mycobacterium tuberculosis; assay: Antimycobacterial activity against Mycobacterium bovis BCG after 2 weeks by spot culture growth inhibition assay; type: functional; conditions: variant bovis BCG
Method in brief: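 BCG grown in rolling bottles in 7H9 + 10% ADC + 0.05% Tween 80 to midexponential phase, quality-checked by Ziehl−Neelsen staining. Culture diluted to 10³ cfu/mL; 10 μL spotted onto 7H10 agar + 10% OADC containing compound, 37 °C for 2 weeks. Controls: DMSO (negative), isoniazid (positive). MIC = lowest concentration with no growth.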

| SMILES | MIC |
| --- | --- |
| CN(C)CCCOc1c(Br)cc(CCN)cc1Br | inactive |

same assay, conditions: variant bovis BCG, 336 h

| SMILES | MIC [µg/mL] |
| --- | --- |
| CN[C@@H](Cc1ccc(OC)c(Br)c1)C(=O)NCCc1cc(Br)c(OCCCN(C)C)c(Br)c1 [SUBEREDAMINE B] | 40 (≈ 61.5 µM) |
| COc1ccc(C/C(=N\O)C(=O)NCCc2cc(Br)c(OCCCN(C)C)c(Br)c2)cc1Br | 25 (≈ 38.4 µM) |
| COc1c(Br)cc(C[C@@H](C(=O)NCCc2cc(Br)c(OCCCN(C)C)c(Br)c2)N(C)C)cc1Br [APLYZANZINE A] | 25 (≈ 33.6 µM) |
| CNC(Cc1cc(Br)c(OC)c(Br)c1)C(=O)NCCCOc1c(Br)cc(CCN(C)C)cc1Br.Cl (stereo unspecified) [ANOMOIAN A] | 25 |
| COc1ccc(C[C@H](N)C(=O)NCCc2cc(Br)c(OCCCN(C)C)c(Br)c2)cc1Br [SUBEREDAMINE A] | 50 (≈ 78.6 µM) |
